Reference: ChEMBL document CHEMBL2380298, “Synthesis and antimicrobial activity of novel amphiphilic aromatic amino alcohols” (2013)
Converted amounts (≈) assume the structure as drawn.

Tests used:
Assay type in all cases: functional
[1] = tested on: Staphylococcus epidermidis; experiment: Antimicrobial activity against Staphylococcus epidermidis ATCC 12228 by broth dilution method; conditions: Staphylococcus epidermidis, ATCC 12228
[2] = tested on: Staphylococcus aureus; experiment: Bactericidal activity against methicillin-resistant Staphylococcus aureus clinical isolate 264 after 24 hrs; conditions: isolate 264, 24 h
How it was run: (§1)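 Bactericidal concentration: 0.1 ml from wells at the MIC dilution and the dilutions on either side was streaked onto tryptic soy agar and incubated 24 h. It was taken as the lowest drug concentration giving no growth (100% killing).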

[3] = tested on: Staphylococcus aureus; experiment: Bactericidal activity against methicillin-resistant Staphylococcus aureus clinical isolate 260 after 24 hrs; conditions: isolate 260, 24 h; how it was run: as §1
[4] = tested on: Staphylococcus aureus; experiment: Bactericidal activity against methicillin-resistant Staphylococcus aureus clinical isolate 259 after 24 hrs; conditions: isolate 259, 24 h; how it was run: as §1
[5] = tested on: Staphylococcus aureus; experiment: Bactericidal activity against methicillin-resistant Staphylococcus aureus clinical isolate 257 after 24 hrs; conditions: isolate 257, 24 h; how it was run: as §1
[6] = tested on: Staphylococcus aureus; experiment: Bactericidal activity against methicillin-resistant Staphylococcus aureus clinical isolate 255 after 24 hrs; conditions: isolate 255, 24 h; how it was run: as §1
[7] = tested on: Staphylococcus aureus; experiment: Bactericidal activity against methicillin-resistant Staphylococcus aureus clinical isolate 238 after 24 hrs; conditions: isolate 238, 24 h; how it was run: as §1
[8] = tested on: Staphylococcus aureus; experiment: Bactericidal activity against methicillin-resistant Staphylococcus aureus clinical isolate 237 after 24 hrs; conditions: isolate 237, 24 h; how it was run: as §1
[9] = tested on: Staphylococcus aureus; experiment: Bactericidal activity against methicillin-resistant Staphylococcus aureus clinical isolate 236 after 24 hrs; conditions: isolate 236, 24 h; how it was run: as §1
[10] = tested on: Staphylococcus aureus; experiment: Bactericidal activity against methicillin-resistant Staphylococcus aureus clinical isolate 235 after 24 hrs; conditions: isolate 235, 24 h; how it was run: as §1
[11] = tested on: Staphylococcus aureus; experiment: Bactericidal activity against methicillin-resistant Staphylococcus aureus clinical isolate 232 after 24 hrs; conditions: isolate 232, 24 h; how it was run: as §1
[12] = tested on: Staphylococcus aureus; experiment: Bactericidal activity against methicillin-resistant Staphylococcus aureus clinical isolate 231 after 24 hrs; conditions: isolate 231, 24 h; how it was run: as §1
[13] = tested on: Staphylococcus aureus; experiment: Bactericidal activity against methicillin-resistant Staphylococcus aureus clinical isolate 225 after 24 hrs; conditions: isolate 225, 24 h; how it was run: as §1
[14] = tested on: Staphylococcus aureus; experiment: Bactericidal activity against methicillin-resistant Staphylococcus aureus clinical isolate 218 after 24 hrs; conditions: isolate 218, 24 h; how it was run: as §1
[15] = tested on: Staphylococcus aureus; experiment: Bactericidal activity against methicillin-resistant Staphylococcus aureus clinical isolate 212 after 24 hrs; conditions: isolate 212, 24 h; how it was run: as §1
[16] = tested on: Staphylococcus epidermidis; experiment: Bactericidal activity against Staphylococcus epidermidis ATCC 12228 after 24 hrs; conditions: ATCC 12228, 24 h
How it was run: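 MBC: after MIC determination, 0.1 ml from the MIC well and from two dilutions either side streaked on tryptic soy agar, incubated 24 h; MBC taken as lowest concentration giving no growth (100% kill).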

[17] = tested on: Staphylococcus aureus; experiment: Antimicrobial activity against methicillin-resistant Staphylococcus aureus clinical isolate assessed as resistant isolates by broth dilution method
[18] = tested on: Staphylococcus aureus; experiment: Antimicrobial activity against methicillin-resistant Staphylococcus aureus clinical isolate assessed as susceptible isolates by broth dilution method
[19] = tested on: Staphylococcus aureus; experiment: Antimicrobial activity against methicillin-resistant Staphylococcus aureus clinical isolate by broth dilution method; conditions: Staphylococcus aureus
[20] = tested on: Staphylococcus aureus; experiment: Antimicrobial activity against methicillin-resistant Staphylococcus aureus clinical isolate 264 by broth dilution method
[21] = tested on: Staphylococcus aureus; experiment: Antimicrobial activity against methicillin-resistant Staphylococcus aureus clinical isolate 260 by broth dilution method
[22] = tested on: Staphylococcus aureus; experiment: Antimicrobial activity against methicillin-resistant Staphylococcus aureus clinical isolate 257 by broth dilution method
[23] = tested on: Staphylococcus aureus; experiment: Antimicrobial activity against methicillin-resistant Staphylococcus aureus clinical isolate 259 by broth dilution method
[24] = tested on: Staphylococcus aureus; experiment: Antimicrobial activity against methicillin-resistant Staphylococcus aureus clinical isolate 238 by broth dilution method
[25] = tested on: Staphylococcus aureus; experiment: Antimicrobial activity against methicillin-resistant Staphylococcus aureus clinical isolate 255 by broth dilution method
[26] = tested on: Staphylococcus aureus; experiment: Antimicrobial activity against methicillin-resistant Staphylococcus aureus clinical isolate 237 by broth dilution method
[27] = tested on: Staphylococcus aureus; experiment: Antimicrobial activity against methicillin-resistant Staphylococcus aureus clinical isolate 236 by broth dilution method
[28] = tested on: Staphylococcus aureus; experiment: Antimicrobial activity against methicillin-resistant Staphylococcus aureus clinical isolate 235 by broth dilution method
[29] = tested on: Staphylococcus aureus; experiment: Antimicrobial activity against methicillin-resistant Staphylococcus aureus clinical isolate 232 by broth dilution method
[30] = tested on: Staphylococcus aureus; experiment: Antimicrobial activity against methicillin-resistant Staphylococcus aureus clinical isolate 227 by broth dilution method
[31] = tested on: Staphylococcus aureus; experiment: Antimicrobial activity against methicillin-resistant Staphylococcus aureus clinical isolate 231 by broth dilution method
[32] = tested on: Staphylococcus aureus; experiment: Antimicrobial activity against methicillin-resistant Staphylococcus aureus clinical isolate 225 by broth dilution method
[33] = tested on: Staphylococcus aureus; experiment: Antimicrobial activity against methicillin-resistant Staphylococcus aureus clinical isolate 215 by broth dilution method
[34] = tested on: Staphylococcus aureus; experiment: Antimicrobial activity against methicillin-resistant Staphylococcus aureus clinical isolate 218 by broth dilution method
[35] = tested on: Staphylococcus aureus; experiment: Antimicrobial activity against methicillin-resistant Staphylococcus aureus clinical isolate 212 by broth dilution method
[36] = tested on: Staphylococcus aureus; experiment: Antimicrobial activity against methicillin-resistant Staphylococcus aureus clinical isolate 207 by broth dilution method
[37] = tested on: Staphylococcus aureus; experiment: Antimicrobial activity against methicillin-resistant Staphylococcus aureus clinical isolate 205 by broth dilution method
[38] = tested on: Staphylococcus aureus; experiment: Antimicrobial activity against methicillin-resistant Staphylococcus aureus clinical isolate 195 by broth dilution method
[39] = tested on: Staphylococcus aureus; experiment: Antimicrobial activity against methicillin-resistant Staphylococcus aureus clinical isolate 178 by broth dilution method
[40] = tested on: Staphylococcus aureus; experiment: Antimicrobial activity against methicillin-resistant Staphylococcus aureus clinical isolate 176 by broth dilution method
[41] = tested on: Pseudomonas aeruginosa; experiment: Antimicrobial activity against Pseudomonas aeruginosa ATCC 27853 by broth dilution method

O=C(N[C@H](CO)[C@H](O)c1ccc([N+](=O)[O-])cc1)C(Cl)Cl [CHLORAMPHENICOL]
MIC [1]: 32 µg/mL (≈ 99 µM) | MBC [2]: 64 µg/mL (≈ 198 µM) | MBC [3]: 32 µg/mL (≈ 99 µM) | MBC [4]: 8 µg/mL (≈ 24.8 µM) | MBC [5]: 8 µg/mL (≈ 24.8 µM) | MBC [6]: 8 µg/mL (≈ 24.8 µM) | MBC [7]: 16 µg/mL (≈ 49.5 µM) | MBC [8]: 16 µg/mL (≈ 49.5 µM) | MBC [9]: 32 µg/mL (≈ 99 µM) | MBC [10]: 32 µg/mL (≈ 99 µM) | MBC [11]: 16 µg/mL (≈ 49.5 µM) | MBC [12]: 16 µg/mL (≈ 49.5 µM) | MBC [13]: 512 µg/mL (≈ 1580 µM) | MBC [14]: 128 µg/mL (≈ 396 µM) | MBC [15]: 128 µg/mL (≈ 396 µM) | MBC [16]: 128 µg/mL (≈ 396 µM) | Activity [17]: 56.3% | Activity [18]: 43.7% | MIC90 [19]: 32 µg/mL (≈ 99 µM) | MIC [20]: 8 µg/mL (≈ 24.8 µM) | MIC [21]: 4 µg/mL (≈ 12.4 µM) | MIC [22]: 8 µg/mL (≈ 24.8 µM) | MIC [23]: 128 µg/mL (≈ 396 µM) | MIC [24]: 32 µg/mL (≈ 99 µM) | MIC [25]: 4 µg/mL (≈ 12.4 µM) | MIC [26]: 32 µg/mL (≈ 99 µM) | MIC [27]: 64 µg/mL (≈ 198 µM) | MIC [28]: 64 µg/mL (≈ 198 µM) | MIC [29]: 64 µg/mL (≈ 198 µM) | MIC [30]: 64 µg/mL (≈ 198 µM) | MIC [31]: 64 µg/mL (≈ 198 µM) | MIC [32]: 8 µg/mL (≈ 24.8 µM) | MIC [33]: 64 µg/mL (≈ 198 µM) | MIC [34]: 64 µg/mL (≈ 198 µM) | MIC [35]: 8 µg/mL (≈ 24.8 µM) | MIC [36]: 4 µg/mL (≈ 12.4 µM) | MIC [37]: 8 µg/mL (≈ 24.8 µM) | MIC [38]: 4 µg/mL (≈ 12.4 µM) | MIC [39]: 4 µg/mL (≈ 12.4 µM) | MIC [40]: 64 µg/mL (≈ 198 µM) | MIC [41]: 32 µg/mL (≈ 99 µM)
